From ChEMBL document CHEMBL2057196, “Discovery of a novel class of potent human deoxyuridine triphosphatase inhibitors remarkably enhancing the antitumor activity of thymidylate synthase inhibitors” (J Med Chem, 2012)

Key:
MX1 [1] = assay: Antitumor activity against human MX1 cells xenografted in Balb/c-A JcL-nu mouse assessed as tumor volume at 15 mg/kg/day by continuous infusion for 14 days measured on day 15 relative to control (reference value: 11.4 +/- 3.74); type: functional
MX1 [2] = assay: Antitumor activity against human MX1 cells xenografted in Balb/c-A JcL-nu mouse assessed as tumor volume at 15 mg/kg/day by continuous infusion for 14 days measured on day 15 (reference value: 2048 +/- 693.7 mm3); type: functional
Summary of the method: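 Five-week-old Balb/cA JcL-nu mice with MX-1 human breast carcinoma fragments (~2 mm) implanted sc by trocar, tumour maintained by sc serial transplantation. 5-FU given by continuous infusion via osmotic pump for 14 days; vehicle 2.5% DMA, 2.5% Tween 80, 10% Cremophor, 0.5% HPMC. Tumour size measured twice weekly; TV = length × width² × 0.5, read on day 15.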

MX1 [3] = assay: Antitumor activity against human MX1 cells xenografted in Balb/c-A JcL-nu mouse assessed as tumor growth inhibition at 15 mg/kg/day by continuous infusion for 14 days measured on day 15 relative to control; type: functional; settings: read-out: GI
[4] = Potentiation of antiproliferative activity of FdUrd against human HeLaS3 cells assessed as compound concentration causing 50% reduction in 1 uM FdUrd T/C value after 24 hrs by crystal violet assay; type: functional, cell-based, HeLa S3
Summary of the method: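 HeLa S3 cells seeded at 1500 cells/well and pre-incubated 24 h. Compound (1–100 μM) or DMSO added together with FdUrd (1 μM) for 24 h. Thymidine (30 μM) then added for a further 48 h. Crystal violet read-out at OD540. EC50 is the concentration that halves the FdUrd T/C (%), taken from the curve. Mean of three independent assays ± SD.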

[5] = Antiproliferative activity against human HeLaS3 cells at 30 uM after 72 hrs by crystal violet assay; type: functional, HeLa S3
Summary of the method: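 HeLa S3 cells grown in RPMI1640 with 10% FBS, seeded at 1500 cells/well and left 24 h at 37 °C, 5% CO2. Compound (1–100 μM) or DMSO vehicle added, then 72 h incubation. Growth read by crystal violet staining, OD540. […] Average of three independent assays.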

[6] = target: T1, Deoxyuridine 5'-triphosphate nucleotidohydrolase, mitochondrial (Homo sapiens, UniProt P33316); assay: Inhibition of human dUTPase assessed as production of [5-3H]dUMP from [5-3H]dUTP after 15 mins measured by HPLC analysis
T1 sequence (P33316 whole entry): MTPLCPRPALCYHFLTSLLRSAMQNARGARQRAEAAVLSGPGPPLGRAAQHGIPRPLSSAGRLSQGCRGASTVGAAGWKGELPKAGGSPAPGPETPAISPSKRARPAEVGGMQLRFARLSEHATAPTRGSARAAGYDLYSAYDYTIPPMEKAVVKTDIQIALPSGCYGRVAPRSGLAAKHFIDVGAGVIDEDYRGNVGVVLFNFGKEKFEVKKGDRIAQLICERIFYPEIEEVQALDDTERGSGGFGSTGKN

[7] = Inhibition of Escherichia coli dUTPase
[8] = Cmax in Balb/c-A mouse at 50 mg/kg, po in a solution containing 2.5% DMA, 2.5% Tween 80 and 10% cremophor EL; type: ADME, organism-based; design: dose 50 mg/kg, route oral; settings: in vivo
Summary of the method: (§1)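 Male Balb/c-A mice aged 6–9 weeks (n = 2), single oral dose; plasma drug levels measured by UPLC.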

MX1 [9] = assay: Antitumor activity against human MX1 cells xenografted in Balb/c-A JcL-nu mouse assessed as tumor volume at 300 mg/kg/day, po for 14 days measured on day 15 (reference value: 2048 +/- 693.7 mm3); type: functional
Summary of the method: (§2)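 Five-week-old Balb/cA JcL-nu mice given sc MX-1 tumor fragments (~2 mm) by trocar. Treatment for 14 days: 5-FU 15 mg/kg/day by osmotic-pump continuous infusion, and/or oral compound. Vehicle was 2.5% DMA, 2.5% Tween 80, 10% Cremophor, 0.5% HPMC. Tumor size and body weight measured twice weekly. TV = length × width² × 0.5. RTV = TV day 15/day 0. IR = (1 − treated/control mean RTV) × 100.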

MX1 [10] = assay: Antitumor activity against human MX1 cells xenografted in Balb/c-A JcL-nu mouse assessed as decrease in tumor volume at 300 mg/kg/day, po for 14 days measured on day 15 relative to control (reference value: 11.4 +/- 3.74); type: functional; summary of the method: as §2
MX1 [11] = assay: Potentiation of antitumor activity of 5-Fu against human MX1 cells xenografted in Balb/c-A JcL-nu mouse assessed as tumor growth inhibition at 300 mg/kg/day, po for 14 days measured on day 15 relative to control; type: functional; settings: read-out: GI; summary of the method: as §2
MX1 [12] = assay: Potentiation of antitumor activity of 5-Fu against human MX1 cells xenografted in Balb/c-A JcL-nu mouse assessed as decrease in tumor volume at 300 mg/kg/day, po for 14 days measured on day 15 relative to control (reference value: 11.4 +/- 3.74); type: functional; summary of the method: as §2
MX1 [13] = assay: Antitumor activity against human MX1 cells xenografted in Balb/c-A JcL-nu mouse assessed as tumor growth inhibition at 300 mg/kg/day, po for 14 days measured on day 15 relative to control; type: functional; settings: read-out: GI; summary of the method: as §2
[14] = Antiproliferative activity against human HeLaS3 cells after 72 hrs by crystal violet assay; settings: HeLa S3, 72 h
[15] = Half life in Balb/c-A mouse at 50 mg/kg, po in a solution containing 2.5% DMA, 2.5% Tween 80 and 10% cremophor EL; type: ADME, organism-based; design: dose 50 mg/kg, route oral; settings: in vivo; summary of the method: as §1
[16] = Tmax in Balb/c-A mouse at 50 mg/kg, po in a solution containing 2.5% DMA, 2.5% Tween 80 and 10% cremophor EL; type: ADME, organism-based; design: dose 50 mg/kg, route oral; settings: in vivo; summary of the method: as §1
MX1 [17] = assay: Potentiation of antitumor activity of 5-Fu against human MX1 cells xenografted in Balb/c-A JcL-nu mouse assessed as tumor volume at 300 mg/kg/day, po for 14 days measured on day 15 (reference value: 2048 +/- 693.7 mm3); type: functional; summary of the method: as §2
Mus musculus = assay: Toxicity in Balb/c-A JcL-nu mouse bearing human MX1 cells assessed as decrease in body weight at 300 mg/kg/day, po administered for 15 days and co-treated with 5-Fu; type: organism-based; design: route oral; settings: in vivo, 336 h, in the assay text read “for 14 days” for “for 15 days”; summary of the method: as §2
[18] = AUCt in Balb/c-A mouse at 50 mg/kg, po in a solution containing 2.5% DMA, 2.5% Tween 80 and 10% cremophor EL; type: ADME, organism-based; design: dose 50 mg/kg, route oral; settings: plasma; summary of the method: as §1
[19] = Homo sapiens, HeLa S3, 24 h, read-out: EC50

O=c1[nH]cc(F)c(=O)[nH]1 [FLUOROURACIL]
Ratio (MX1 [1]): 9.13
Activity (MX1 [2]): 1645 mm3
inhibition in vivo at 15 mg/kg/day (MX1 [3]): 20%

CC(C)(CCCOCn1ccc(=O)[nH]c1=O)NS(=O)(=O)c1ccccc1
EC50 [4, 19]: 5.1 µM
EC50 ([4]; hela s3): Dose-dependent effect
T/C [5]: 96%

COc1cc(C)ccc1S(=O)(=O)NC(C)(C)CCCOCn1ccc(=O)[nH]c1=O
IC50 [6]: 19.5 µM
EC50 [4, 19]: 14.1 µM

CC(C)(CCCOCn1ccc(=O)[nH]c1=O)NS(=O)(=O)c1cccc(OCC2CC2)c1
IC50 [6]: 0.035 µM
EC50 [4, 19]: 0.18 µM

CC(NS(=O)(=O)CCCOCn1ccc(=O)[nH]c1=O)c1cccc(OCC2CC2)c1 (racemic)
IC50 [6]: 0.062 µM
EC50 [4, 19]: 0.14 µM

COc1cccc(S(=O)(=O)NC(C)(C)CCCOCn2ccc(=O)[nH]c2=O)c1
IC50 [6]: 1.2 µM
EC50 [4, 19]: 1.1 µM

C[C@@H](NS(=O)(=O)CCCOCn1ccc(=O)[nH]c1=O)c1cccc(OCC2CC2)c1
IC50 [6]: 0.04 µM
EC50 [4, 19]: 0.066 µM

CC(C)(NS(=O)(=O)CCCOCn1ccc(=O)[nH]c1=O)c1cccc(OCC2CC2)c1
IC50 [6]: 0.34 µM
EC50 [4, 19]: 0.45 µM

O=c1ccn(COCCOS(=O)(=O)NS(=O)(=O)c2ccccc2)c(=O)[nH]1
IC50 [6]: 3.1 µM
EC50 ([4]; hela s3): Not Active

O=c1ccn([C@H]2C[C@H](O)[C@@H](COP(=O)(O)NP(=O)(O)OP(=O)(O)O)O2)c(=O)[nH]1
Ki [7]: 5 µM

C[C@H](NS(=O)(=O)CCCOCn1ccc(=O)[nH]c1=O)c1cccc(OCC2CC2)c1
IC50 [6]: 2.5 µM
EC50 [4, 19]: 4.15 µM

O=c1ccn([C@H]2C[C@H](O)[C@@H](COP(=O)(O)CP(=O)(O)OP(=O)(O)OCc3ccccc3)O2)c(=O)[nH]1
Ki [7]: 0.3 µM

CC(C)(C)[Si](C)(C)OCCOCn1ccc(=O)[nH]c1=O
IC50 [6]: 100 µM

CC(C)(CCCOCn1ccc(=O)[nH]c1=O)NS(=O)(=O)c1ccccc1Cl
IC50 [6]: 9.4 µM
EC50 [4, 19]: 7.93 µM

O=c1ccn(COCCOC(c2ccccc2)(c2ccccc2)c2ccccc2)c(=O)[nH]1
IC50 [6]: > 100 µM

C[C@@H](NS(=O)(=O)CCCOCn1ccc(=O)[nH]c1=O)c1ccc(F)c(OCC2CC2)c1
Cmax [8]: 15.1 µM
Activity (MX1 [9]): 2698 mm3
Ratio (MX1 [10]): 14.9
IC50 [6]: 0.021 µM
inhibition in vivo at 300 mg/kg/day (MX1 [11]): 83%
Ratio (MX1 [12]): 1.94
EC50 [4, 19]: 0.075 µM
inhibition in vivo at 300 mg/kg/day (MX1 [13]): -30.9%
IC50 [14]: 28.3 µM
half-life [15]: 84 min
Tmax [16]: 30 min
Activity (MX1 [17]): 299.7 mm3
Activity (Mus musculus): Non-toxic
AUC(0-t) [18]: 24.9 µM·h

COc1ccc(S(=O)(=O)NC(C)(C)CCCOCn2ccc(=O)[nH]c2=O)cc1
IC50 [6]: 18.2 µM
EC50 [4, 19]: 14.9 µM

CC(C)(CCCOCn1ccc(=O)[nH]c1=O)NS(=O)(=O)c1cccc(Cl)c1
IC50 [6]: 4.5 µM
EC50 [4, 19]: 3.96 µM

CC(C)(CCCOCn1ccc(=O)[nH]c1=O)NS(=O)(=O)c1ccc(Cl)cc1
IC50 [6]: 5.7 µM
EC50 [4, 19]: 4.97 µM
